In the library only some 3.7% were active in any assay of this set; here they are far more common.
KCNK9 block: blocks the human KCNK9 two-pore domain potassium channel | Q9NPC2 | HEK293 KCNK9, FluxOR thallium flux fluorescence; active compounds read low | B-score at 10 µM | actives 1.2% (n = 310,000) | AID 488922;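 active = ratio B-score over 3 SD below the library mean, with starting fluorescence within 5 SD of its mean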;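 note: negative B-score means less thallium flux so channel inhibition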
Kir21 inh: Kir2.1 (mouse) channel inhibition | HEK293-Kir2.1, FluxOR thallium flux fluorescence; active compounds read low | B-score at 10 µM | actives 0.85% (n = 310,000);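 active = fluorescence ratio B-score at or below minus 3 SD of library scores, with starting-brightness B-score within 2 SD, cut at about -4.2 in these data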;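 note: channel flux triggered by added potassium and thallium sulfate stimulus; B-score of peak minus minimum fluorescence over baseline after thallium stimulus; more negative B-score means stronger Kir2.1 block with less thallium influx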
KCNQ1 block: human KCNQ1 channel inhibition; P51787; CHO-K1 KCNQ1, FluxOR thallium flux fluorescence; active compounds read high; B-score at 10 µM; actives 1.3% (n = 310,000); AID 2642;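 active = compounds whose thallium flux B-score, printed positive for inhibition, exceeds three library SD while starting fluorescence stays within three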;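 note: channel opened by potassium depolarization with thallium stimulus after 20 min compound exposure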
Target sequence (P51787 whole entry, looked up): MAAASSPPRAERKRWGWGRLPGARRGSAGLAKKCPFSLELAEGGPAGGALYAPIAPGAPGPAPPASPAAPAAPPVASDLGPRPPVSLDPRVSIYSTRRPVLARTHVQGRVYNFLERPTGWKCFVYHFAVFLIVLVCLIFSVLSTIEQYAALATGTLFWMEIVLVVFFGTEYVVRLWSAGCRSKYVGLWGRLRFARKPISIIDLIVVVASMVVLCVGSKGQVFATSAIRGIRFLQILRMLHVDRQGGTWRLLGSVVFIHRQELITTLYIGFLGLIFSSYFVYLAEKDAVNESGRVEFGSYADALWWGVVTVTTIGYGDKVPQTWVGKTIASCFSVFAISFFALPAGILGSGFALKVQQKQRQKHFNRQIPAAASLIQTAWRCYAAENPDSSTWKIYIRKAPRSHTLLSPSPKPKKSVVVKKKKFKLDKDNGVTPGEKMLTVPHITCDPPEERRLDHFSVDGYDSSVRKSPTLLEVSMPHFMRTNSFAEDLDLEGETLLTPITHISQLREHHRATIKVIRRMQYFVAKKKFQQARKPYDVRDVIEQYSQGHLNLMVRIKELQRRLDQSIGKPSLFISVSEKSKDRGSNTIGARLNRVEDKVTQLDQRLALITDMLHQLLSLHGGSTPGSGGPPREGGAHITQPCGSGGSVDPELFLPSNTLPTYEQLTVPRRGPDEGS
KCNQ1 pot: human KCNQ1 channel potentiation or activation | P51787 | CHO-K1 KCNQ1, thallium flux FluxOR fluorescence; active compounds read high | B-score at 10 µM | actives 0.35% (n = 310,000);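 active = fluorescence ratio B-score, a plate-corrected score, at least three library SD, with initial intensity B-score within 5 SD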
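Assay system: CHO-K1 cells stably expressing KCNQ1. Medium: assay buffer for compound exposure, DMSO matched across wells. Timing: 37 °C overnight plating, 90-min dark dye load, 20-min compound pretreatment. Signal: kinetic FluxOR fluorescence, 10 s baseline plus 110 s post-stimulus.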
KCNK3 inh: human KCNK3 channel inhibition, primary screen. CHO-KCNK3 thallium flux, FluxOR fluorescence; active compounds read low. B-score at 10 µM. actives 0.84% (n = 340,000);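 active = B-score under library mean minus 4 SD, starting fluorescence ratio at most library mean plus 5 SD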;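 note: more negative B-score means stronger inhibition of thallium flux through KCNK3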
hERG protect: compounds protecting human hERG from proarrhythmic drug block; activation (rescue from dofetilide block), less the hit threshold, % at 10 µM; CHO-hERG, FluxOR thallium flux, dofetilide IC70 present; Q12809; actives 0.51% (n = 310,000);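 active = activation above the mean of controls blocked by dofetilide plus 5 SD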;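 note: thallium influx through hERG after potassium depolarization seen as dye fluorescence rise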
KCNK9 inh conf: human KCNK9 inhibitor confirmation. shares compounds with KCNK9 block. HEK293 KCNK9 cells, FluxOR thallium flux fluorescence. inhibition, % at 10 µM. actives 43% (n = 4,900);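 active = thallium signal inhibited by more than 5 SD of the compound-free buffer control wells, on both duplicate plates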;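 note: 0% = assay buffer control wells without compound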
Kir21 sel: selectivity of KCNK9 modulators against mouse Kir2.1 | inhibition, % at 10 µM | Kir2.1 cells, FluxOR thallium flux fluorescence | shares compounds with KCNK9 block | AID 492993 | actives 4% (n = 4,900);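 active = thallium signal drop more than 5 SD beyond the mean of the no-compound control wells, seen in both duplicate plates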;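 note: signal is fluorescence rise after thallium addition divided by baseline fluorescence; plate controls were assay buffer only for no effect and full block by chlorpromazine control for full effect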
KCNK9 uninduced: second check of KCNK9 modulator effects in non-induced HEK293 cells; shares compounds with KCNK9 block; FluxOR thallium flux; inhibition, % at 10 µM; actives 40% (n = 4,900); AID 492997;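 active = thallium signal drop beyond 5 SD of the untreated control mean, on both duplicate plates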;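 note: plate controls were buffer only IC0 wells for no effect and SID17386958 at its maximal inhibitory level for full effect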
KCNK3 inh conf: human KCNK3 channel inhibition, confirmation assay | shares compounds with KCNK3 inh | CHO-KCNK3 thallium flux, FluxOR fluorescence; 0% buffer, 100% carvedilol maximal block | ratio percent of control, % at 10 µM | actives 99% (n = 2,400);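 active = ratio percent of control, averaged over triplicates, above buffer control mean plus 5 SD, cut at about 64% in these data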;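 note: ratio is the fluorescence rise from min to max over baseline after thallium stimulus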
KCNK3 noninduced: KCNK3 inhibitor counter-screen hit in non-induced cells; shares compounds with KCNK3 inh; non-induced KCNK3 parental cells, FluxOR thallium flux; active compounds read low; thallium flux ratio (lower = more inhibition) at 10 µM; actives 40% (n = 2,400); AID 651747;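 active = thallium flux ratio, averaged over three wells, more than 5 SD below the buffer control mean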;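 note: host cells are CHO cells without KCNK3 induction; ratio is peak minus trough fluorescence over baseline then normalized to buffer controls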
An asterisk follows results filed as active; i = inactive; nt = not tested or not shown.

SMILES	KCNK9 block	Kir21 inh	KCNQ1 block	KCNQ1 pot	KCNK3 inh	hERG protect	KCNK9 inh conf	Kir21 sel	KCNK9 uninduced	KCNK3 inh conf	KCNK3 noninduced
COc1ccccc1CN1CC(C(=O)NCc2ccc(SC)cc2)CCC1=O (stereo not drawn)	i	1.19	i	i	i	-2.9	nt	nt	nt	nt	nt
CCOC(=O)C1CCN(C(=O)c2cc3c(C)cc(C)cc3[nH]2)CC1	i	-1.6	i	i	i	-2.7	nt	nt	nt	nt	nt
CNc1cc(CSC)nc(SCc2ccc(Cl)cc2Cl)n1	-12.5*	-0.66	i	i	-9.23*	-4.3	55.5%*	i	50.5%*	141.7*	0.149*
O=C(CSCC(=O)N1CCCc2ccccc21)Nc1nc(-c2ccccc2)cs1	-17.5*	0.3	i	i	-11.9*	-18.9	23.0%*	i	i	118.7*	0.144*
COc1cccc(NC(=O)C(NCCc2ccc(S(N)(=O)=O)cc2)c2ccccc2)c1 (stereo not drawn)	-8.96*	-1.19	i	i	-8.73*	-11.7	38.5%*	i	31.0%*	106.3*	i
CC(C)=CCc1cc([C@@H]2CC(=O)c3ccc(O)c(CC=C(C)C)c3O2)ccc1O	-10.9*	0.63	i	i	-15.7*	-9.4	61.0%*	i	30.0%*	141.0*	0.117*
O=C(NN1C(=O)c2ccccc2C1=O)C1C2CCCCC21 (stereo not drawn)	i	0.07	i	i	i	-4.4	i	i	i	nt	nt
CCCCc1ccc(NC(=O)CN(C)CC(=O)Nc2ccccc2Cl)cc1	i	-0.53	i	i	i	-11.2	i	i	i	nt	nt
Cc1cc(C)c(C)c(S(=O)(=O)N2CCN(C(=O)c3cc(S(=O)(=O)N4CCOCC4)ccc3F)CC2)c1C	nt	nt	nt	nt	i	nt	nt	nt	nt	nt	nt
COC(=O)c1c(NC(C)=O)csc1C	i	0.07	i	i	i	-7.3	nt	nt	nt	nt	nt
Cc1cc(C)cc(NC(=O)c2ccc(Cn3nc(C)c(Cl)c3C)o2)c1	-10.2*	0.55	i	i	-9.4*	-13.1	i	i	i	137.3*	0.115*
O=C(OCC(=O)N(CCc1ccccc1)Cc1ccccc1)c1ccccc1O	-17.6*	-0.62	8*	i	-11.9*	-12.3	74.5%*	i	39.0%*	118.3*	i
O=C(OCC(=O)N(CCc1ccccc1)Cc1ccccc1)c1ccccc1NCCO	-9.48*	0.09	i	i	-9.93*	-19.9	55.5%*	i	i	95.0*	i
COc1ccc(C(=O)OC(C(=O)c2ccccc2)c2ccccc2)cc1 (stereo not drawn)	-18.6*	-0.63	i	i	-9.6*	-4.1	77.0%*	i	46.5%*	115.3*	i
O=C(NCCn1cc(SCc2ccc(F)cc2)c2ccccc21)c1c(F)cccc1F	-13.9*	-0.45	i	i	-9.87*	-9.2	60.0%*	i	31.0%*	94.3*	i
Cc1ccc(-c2cc(-c3ccc(C)o3)nc(N)c2C#N)cc1	i	0.79	i	i	-10.9*	-10.8	nt	nt	nt	101.3*	i
COc1cccc(C(=O)Oc2ccc(/C=N/NC(=O)c3ccncc3)cc2OC)c1	i	0.51	i	i	i	-4.6	nt	nt	nt	nt	nt
CCCCCCCCC(=O)NNC(=O)c1c(O)c2ccccc2n(CCC)c1=O	i	0.45	i	i	i	-11.1	i	i	i	nt	nt
CCN(CC)C(=O)COc1ccc(-c2ccccc2)cc1	-9.85*	0.45	i	i	-10*	-3.5	41.0%*	i	i	84.3*	i
CCCCOC1(c2ccccc2)OC(=O)c2ccccc21 (stereo not drawn)	-15.7*	-0.17	i	i	i	-8.6	54.5%*	i	51.5%*	100.7*	i
O=C(NC1CCN(CCc2c[nH]c3ccccc23)CC1)c1ccccc1	i	-0.5	i	i	i	-7.2	nt	nt	nt	nt	nt
O=C(Nc1cccc(Cl)c1N1CCCC1)c1cc2ccccc2o1	i	0.77	i	i	i	-13.1	nt	nt	nt	nt	nt
CC(C)CCNC(=O)CN(C(=O)CCC(=O)Nc1nccs1)c1ccc2c(c1)OCCO2	i	-0.42	i	i	i	-1.6	nt	nt	nt	nt	nt
CCC(NC(=O)c1cccc(Cn2cc([N+](=O)[O-])cn2)c1)c1ccc(C(C)C)cc1 (stereo not drawn)	-14.5*	-2.1	i	i	i	-9.3	61.5%*	i	41.5%*	nt	nt
COc1ccc(C2Nc3ccccc3C(=O)N2c2ccc(C)cc2)cc1Cn1cc([N+](=O)[O-])cn1 (stereo not drawn)	i	1.96	i	i	-8.77*	-15.1	nt	nt	nt	104.7*	i
SMILES	KCNK9 block	Kir21 inh	KCNQ1 block	KCNQ1 pot	KCNK3 inh	hERG protect	KCNK9 inh conf	Kir21 sel	KCNK9 uninduced	KCNK3 inh conf	KCNK3 noninduced
COc1ccc(CNCC(O)(c2ccc(F)cc2)c2ccc(F)cc2)cc1OC	i	-0.83	i	i	i	-10.8	nt	nt	nt	nt	nt
COCCN1Cc2cccc(C(=O)Nc3cccc(-c4nc5ccccc5[nH]4)c3)c2C1=O	-13.4*	1.18	i	i	-10*	-18.1	58.5%*	i	i	120.3*	0.152*
CCC(C)(C)n1nnnc1C(c1ccccc1OC)N1CCN(C(=O)c2ccco2)CC1 (stereo not drawn)	-14.1*	3.29	i	i	-13.4*	-3.7	68.5%*	i	36.5%*	105.7*	i
COc1ccc(CNc2nc(-c3ccccc3)nc3ccccc23)cc1OC	i	0.65	i	i	-16.6*	-6.3	nt	nt	nt	114.0*	0.136*
COC(=O)c1cc(S(=O)(=O)N2CCCC(C)C2)cn1C (stereo not drawn)	i	0.22	i	i	i	-3.2	nt	nt	nt	nt	nt
COc1ccc(C)cc1N(C(=O)c1cccc(F)c1)c1nc2ccccc2s1	nt	nt	nt	nt	i	nt	nt	nt	nt	nt	nt
CC(C)NC(=O)NNC(=O)c1cc(COc2cc(Cl)cc(Cl)c2)on1	i	0.54	i	i	i	-2.2	nt	nt	nt	nt	nt

Screening data (PubChem)
